According to ChEMBL document CHEMBL1144558, “Potent anticancer activities of novel aminophenol analogues against various cancer cell lines” (2007):
Calls of active or inactive are those of the source. No cut-off for these calls is given here.

What was measured:
DU-145 = experiment: Growth inhibition of human DU145 cells at 4 uM after 68 hrs relative to control; format: functional; conditions: DU-145, 68 h
In short: (§1)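 Adherent cells trypsinized, seeded at 0.5 × 10^4 cells/ml in RPMI 1640 with 10% FBS (maintenance medium also 10 mM HEPES pH 7.3), 37 °C, 5% CO2. Compound (4 µM) added after 1 day; 68 h exposure. Viable cells by MTT; % net growth = (treated − initial absorbance)/(control − initial absorbance) × 100. Mean of ≥3 (MCF-7 lines) or ≥4 (DU-145, HepG2) measurements.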

MCF7 [1] = experiment: Growth inhibition of human estrogen receptor expressing MCF7 cells at 4 uM after 68 hrs relative to control; format: functional; conditions: MCF7, 68 h; in short: as §1
HL-60 [2] = experiment: Growth inhibition of human HL60 cells at 4 uM after 72 hrs relative to control; format: functional; conditions: HL-60, 72 h
HepG2 = experiment: Growth inhibition of human HepG2 cells at 4 uM after 68 hrs relative to control; format: functional; conditions: HepG2, 68 h; in short: as §1
MCF7 [3] = experiment: Growth inhibition of human estrogen receptor deficient adriamycin-resistant MCF7 cells at 4 uM after 68 hrs relative to control; format: functional; conditions: MCF7, 68 h; in short: as §1
HL-60 [4] = experiment: Induction of apoptosis in human HL60 cells assessed as DNA fragmentation at 4 uM after 20 hrs; format: functional, cell-based
In short: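 Cells at 2 × 10^5 cells/ml in RPMI/10% FBS treated 20 h with 4 µM compound (DMSO control). Washed in PBS pH 7.2, lysed with proteinase K, RNase A and 1% SDS at 37 °C for 30 min, then NaI/isopropanol DNA extraction at 60 °C. DNA run on 2% agarose gel, stained with ethidium bromide, scored for ladder.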

SMILES | inhibition at 4 µM (DU-145) [%] | inhibition at 4 µM (MCF7 [1]) [%] | inhibition at 4 µM (HL-60 [2]) [%] | inhibition at 4 µM (HepG2) [%] | inhibition at 4 µM (MCF7 [3]) [%] | Activity (HL-60 [4])
CC1=C(/C=C/C(C)=C/C=C/C(C)=C/C(=O)Nc2ccc(O)cc2)C(C)(C)CCC1 [FENRETINIDE] | 41 | 62 | 55 | 27 | 60 | 
CC1=C(/C=C/C(C)=C/C=C/C(C)=C/C(=O)O)C(C)(C)CCC1 [TRETINOIN] | 46 | 74 | 42 | 13 | 12 | 
CCCCCCCCCCCC(=O)Nc1ccc(O)cc1 | 41 | 22 | 6 | 22 | 21 | 
CCCCCCCCCC(=O)Nc1ccc(O)cc1 | 51 | 30 | 6 | 26 | 23 | 
CCCCCCCCCCCCNc1ccc(O)cc1 | 73 | 66 | 72 | 13 | 100 | Active
CCCCCCCCCCNc1ccc(O)cc1 | 66 | 57 | 66 | 17 | 100 | Active
